Data taken from ChEMBL document CHEMBL5058577, “EUbOPEN Chemogenomics Library 2 (Multiplex)” (2022).

Tested on: U2OS
Assay: Multiplex assay against U2OS
Format: toxicity, cell-based
Settings: human
Outline: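 Live cells were stained at seeding with Hoechst33342, BioTracker Green Microtubule Cytoskeleton Dye, MitoTracker Red and Annexin V Alexa Fluor 680, then imaged on a CQ1 microscope at 37°C and 5% CO2 after compound addition. CellPathfinder machine-learning gating split cells into Hoechst high-intensity objects or normal cells. Normal cells were split into healthy, pyknosed or fragmented nuclei, and pyknosed cells into mitotic or apoptotic. Tubulin, mitochondrial-mass and membrane-permeability phenotypes are per cents of healthy-nucleus cells.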

[1] = 12 h, 1 µM, compound concentration 1 uM, replicate 1
[2] = 12 h, 1 µM, compound concentration 1 uM, replicate 2
[3] = 12 h, 10 µM, compound concentration 10 uM, replicate 1
[4] = 12 h, 10 µM, compound concentration 10 uM, replicate 2
[5] = 24 h, 1 µM, compound concentration 1 uM, replicate 1
[6] = 24 h, 1 µM, compound concentration 1 uM, replicate 2
[7] = 24 h, 10 µM, compound concentration 10 uM, replicate 1
[8] = 24 h, 10 µM, compound concentration 10 uM, replicate 2
[9] = 48 h, 1 µM, compound concentration 1 uM, replicate 1
[10] = 48 h, 1 µM, compound concentration 1 uM, replicate 2
[11] = 48 h, 10 µM, compound concentration 10 uM, replicate 1
[12] = 48 h, 10 µM, compound concentration 10 uM, replicate 2

CCCCCCNC(=O)Nc1ccc(S(=O)(=O)Nc2ccc(CCNC[C@H](O)COc3ccc(O)cc3)cc2)cc1 [L-755507]
Population Apoptotic (%) [1]: 86%
Population Fragmented Nuclei (%) [1]: 22%
Population Healthy Nuclei (%) [1]: 67%
Population Hoechst High Intensity Objects (%) [1]: 4%
Population Membrane Permeable-Phenotype (%) [1]: 4%
Population Mitochondria Different-Phenotype (%) [1]: 4%
Population Mitotic Cells (%) [1]: 13%
Population Normal (%) [1]: 95%
Population Pyknosed Nuclei (%) [1]: 9%
Population Tubulin-Different-Phenotype (%) [1]: 4%
Total Cell Count [1]: 231
Population Apoptotic (%) [2]: 100%
Population Fragmented Nuclei (%) [2]: 18%
Population Healthy Nuclei (%) [2]: 75%
Population Hoechst High Intensity Objects (%) [2]: 0%
Population Membrane Permeable-Phenotype (%) [2]: 10%
Population Mitochondria Different-Phenotype (%) [2]: 1%
Population Mitotic Cells (%) [2]: 0%
Population Normal (%) [2]: 99%
Population Pyknosed Nuclei (%) [2]: 5%
Population Tubulin-Different-Phenotype (%) [2]: 5%
Total Cell Count [2]: 120
Population Apoptotic (%) [3]: 60%
Population Fragmented Nuclei (%) [3]: 31%
Population Healthy Nuclei (%) [3]: 59%
Population Hoechst High Intensity Objects (%) [3]: 3%
Population Membrane Permeable-Phenotype (%) [3]: 13%
Population Mitochondria Different-Phenotype (%) [3]: 11%
Population Mitotic Cells (%) [3]: 40%
Population Normal (%) [3]: 96%
Population Pyknosed Nuclei (%) [3]: 9%
Population Tubulin-Different-Phenotype (%) [3]: 10%
Total Cell Count [3]: 282
Population Apoptotic (%) [4]: 72%
Population Fragmented Nuclei (%) [4]: 19%
Population Healthy Nuclei (%) [4]: 72%
Population Hoechst High Intensity Objects (%) [4]: 2%
Population Membrane Permeable-Phenotype (%) [4]: 19%
Population Mitochondria Different-Phenotype (%) [4]: 15%
Population Mitotic Cells (%) [4]: 27%
Population Normal (%) [4]: 97%
Population Pyknosed Nuclei (%) [4]: 8%
Population Tubulin-Different-Phenotype (%) [4]: 15%
Total Cell Count [4]: 140
Population Apoptotic (%) [5]: 83%
Population Fragmented Nuclei (%) [5]: 22%
Population Healthy Nuclei (%) [5]: 66%
Population Hoechst High Intensity Objects (%) [5]: 4%
Population Membrane Permeable-Phenotype (%) [5]: 5%
Population Mitochondria Different-Phenotype (%) [5]: 5%
Population Mitotic Cells (%) [5]: 16%
Population Normal (%) [5]: 95%
Population Pyknosed Nuclei (%) [5]: 11%
Population Tubulin-Different-Phenotype (%) [5]: 3%
Total Cell Count [5]: 285
Population Apoptotic (%) [6]: 92%
Population Fragmented Nuclei (%) [6]: 23%
Population Healthy Nuclei (%) [6]: 67%
Population Hoechst High Intensity Objects (%) [6]: 2%
Population Membrane Permeable-Phenotype (%) [6]: 11%
Population Mitochondria Different-Phenotype (%) [6]: 1%
Population Mitotic Cells (%) [6]: 7%
Population Normal (%) [6]: 97%
Population Pyknosed Nuclei (%) [6]: 9%
Population Tubulin-Different-Phenotype (%) [6]: 5%
Total Cell Count [6]: 143
Population Apoptotic (%) [7]: 85%
Population Fragmented Nuclei (%) [7]: 25%
Population Healthy Nuclei (%) [7]: 65%
Population Hoechst High Intensity Objects (%) [7]: 2%
Population Membrane Permeable-Phenotype (%) [7]: 7%
Population Mitochondria Different-Phenotype (%) [7]: 4%
Population Mitotic Cells (%) [7]: 14%
Population Normal (%) [7]: 97%
Population Pyknosed Nuclei (%) [7]: 9%
Population Tubulin-Different-Phenotype (%) [7]: 3%
Total Cell Count [7]: 307
Population Apoptotic (%) [8]: 88%
Population Fragmented Nuclei (%) [8]: 14%
Population Healthy Nuclei (%) [8]: 79%
Population Membrane Permeable-Phenotype (%) [8]: 9%
Population Mitochondria Different-Phenotype (%) [8]: 5%
Population Mitotic Cells (%) [8]: 11%
Population Pyknosed Nuclei (%) [8]: 6%
Population Tubulin-Different-Phenotype (%) [8]: 6%
Total Cell Count [8]: 149
Population Apoptotic (%) [9]: 78%
Population Fragmented Nuclei (%) [9]: 14%
Population Healthy Nuclei (%) [9]: 74%
Population Hoechst High Intensity Objects (%) [9]: 1%
Population Membrane Permeable-Phenotype (%) [9]: 6%
Population Mitochondria Different-Phenotype (%) [9]: 3%
Population Mitotic Cells (%) [9]: 21%
Population Normal (%) [9]: 98%
Population Pyknosed Nuclei (%) [9]: 11%
Population Tubulin-Different-Phenotype (%) [9]: 3%
Total Cell Count [9]: 422
Population Apoptotic (%) [10]: 91%
Population Fragmented Nuclei (%) [10]: 26%
Population Healthy Nuclei (%) [10]: 61%
Population Hoechst High Intensity Objects (%) [10]: 4%
Population Membrane Permeable-Phenotype (%) [10]: 12%
Population Mitochondria Different-Phenotype (%) [10]: 5%
Population Mitotic Cells (%) [10]: 8%
Population Normal (%) [10]: 95%
Population Pyknosed Nuclei (%) [10]: 12%
Population Tubulin-Different-Phenotype (%) [10]: 6%
Total Cell Count [10]: 188
Population Apoptotic (%) [11]: 80%
Population Fragmented Nuclei (%) [11]: 19%
Population Healthy Nuclei (%) [11]: 70%
Population Hoechst High Intensity Objects (%) [11]: 2%
Population Membrane Permeable-Phenotype (%) [11]: 7%
Population Mitochondria Different-Phenotype (%) [11]: 2%
Population Mitotic Cells (%) [11]: 20%
Population Normal (%) [11]: 97%
Population Pyknosed Nuclei (%) [11]: 9%
Population Tubulin-Different-Phenotype (%) [11]: 4%
Total Cell Count [11]: 419
Population Apoptotic (%) [12]: 94%
Population Fragmented Nuclei (%) [12]: 13%
Population Healthy Nuclei (%) [12]: 78%
Population Hoechst High Intensity Objects (%) [12]: 1%
Population Mitochondria Different-Phenotype (%) [12]: 3%
Population Mitotic Cells (%) [12]: 5%
Population Normal (%) [12]: 98%
Population Pyknosed Nuclei (%) [12]: 7%
Population Tubulin-Different-Phenotype (%) [12]: 6%
Total Cell Count [12]: 242

CN1CCN2c3ccccc3Cc3ccccc3C2C1.Cl (configuration not stated) [MIANSERIN HYDROCHLORIDE]
Population Apoptotic (%) [1]: 91%
Population Fragmented Nuclei (%) [1]: 35%
Population Healthy Nuclei (%) [1]: 56%
Population Hoechst High Intensity Objects (%) [1]: 3%
Population Membrane Permeable-Phenotype (%) [1]: 7%
Population Mitochondria Different-Phenotype (%) [1]: 4%
Population Mitotic Cells (%) [1]: 8%
Population Normal (%) [1]: 96%
Population Pyknosed Nuclei (%) [1]: 7%
Population Tubulin-Different-Phenotype (%) [1]: 5%
Total Cell Count [1]: 162
Population Apoptotic (%) [2]: 83%
Population Fragmented Nuclei (%) [2]: 16%
Population Healthy Nuclei (%) [2]: 77%
Population Hoechst High Intensity Objects (%) [2]: 1%
Population Membrane Permeable-Phenotype (%) [2]: 3%
Population Mitochondria Different-Phenotype (%) [2]: 3%
Population Mitotic Cells (%) [2]: 16%
Population Normal (%) [2]: 98%
Population Pyknosed Nuclei (%) [2]: 5%
Population Tubulin-Different-Phenotype (%) [2]: 2%
Total Cell Count [2]: 109
Population Apoptotic (%) [3]: 78%
Population Fragmented Nuclei (%) [3]: 23%
Population Healthy Nuclei (%) [3]: 68%
Population Hoechst High Intensity Objects (%) [3]: 2%
Population Membrane Permeable-Phenotype (%) [3]: 7%
Population Mitochondria Different-Phenotype (%) [3]: 3%
Population Mitotic Cells (%) [3]: 21%
Population Normal (%) [3]: 97%
Population Pyknosed Nuclei (%) [3]: 8%
Population Tubulin-Different-Phenotype (%) [3]: 4%
Total Cell Count [3]: 277
Population Apoptotic (%) [4]: 86%
Population Fragmented Nuclei (%) [4]: 12%
Population Healthy Nuclei (%) [4]: 77%
Population Hoechst High Intensity Objects (%) [4]: 1%
Population Membrane Permeable-Phenotype (%) [4]: 1%
Population Mitochondria Different-Phenotype (%) [4]: 2%
Population Mitotic Cells (%) [4]: 13%
Population Normal (%) [4]: 98%
Population Pyknosed Nuclei (%) [4]: 10%
Population Tubulin-Different-Phenotype (%) [4]: 0%
Total Cell Count [4]: 152
Population Apoptotic (%) [5]: 88%
Population Fragmented Nuclei (%) [5]: 34%
Population Healthy Nuclei (%) [5]: 56%
Population Hoechst High Intensity Objects (%) [5]: 1%
Population Membrane Permeable-Phenotype (%) [5]: 6%
Population Mitochondria Different-Phenotype (%) [5]: 1%
Population Mitotic Cells (%) [5]: 11%
Population Normal (%) [5]: 98%
Population Pyknosed Nuclei (%) [5]: 8%
Population Tubulin-Different-Phenotype (%) [5]: 4%
Total Cell Count [5]: 197
Population Apoptotic (%) [6]: 75%
Population Fragmented Nuclei (%) [6]: 23%
Population Healthy Nuclei (%) [6]: 70%
Population Hoechst High Intensity Objects (%) [6]: 2%
Population Membrane Permeable-Phenotype (%) [6]: 4%
Population Mitochondria Different-Phenotype (%) [6]: 3%
Population Mitotic Cells (%) [6]: 25%
Population Normal (%) [6]: 97%
Population Pyknosed Nuclei (%) [6]: 5%
Population Tubulin-Different-Phenotype (%) [6]: 3%
Total Cell Count [6]: 142
Population Apoptotic (%) [7]: 69%
Population Fragmented Nuclei (%) [7]: 21%
Population Healthy Nuclei (%) [7]: 68%
Population Hoechst High Intensity Objects (%) [7]: 1%
Population Membrane Permeable-Phenotype (%) [7]: 9%
Population Mitochondria Different-Phenotype (%) [7]: 2%
Population Mitotic Cells (%) [7]: 30%
Population Normal (%) [7]: 98%
Population Pyknosed Nuclei (%) [7]: 10%
Population Tubulin-Different-Phenotype (%) [7]: 2%
Total Cell Count [7]: 319
Population Apoptotic (%) [8]: 93%
Population Fragmented Nuclei (%) [8]: 13%
Population Healthy Nuclei (%) [8]: 77%
Population Hoechst High Intensity Objects (%) [8]: 2%
Population Membrane Permeable-Phenotype (%) [8]: 7%
Population Mitochondria Different-Phenotype (%) [8]: 3%
Population Mitotic Cells (%) [8]: 6%
Population Normal (%) [8]: 97%
Population Pyknosed Nuclei (%) [8]: 8%
Total Cell Count [8]: 183
Population Apoptotic (%) [9]: 78%
Population Fragmented Nuclei (%) [9]: 28%
Population Healthy Nuclei (%) [9]: 65%
Population Hoechst High Intensity Objects (%) [9]: 2%
Population Membrane Permeable-Phenotype (%) [9]: 5%
Population Mitochondria Different-Phenotype (%) [9]: 2%
Population Mitotic Cells (%) [9]: 21%
Population Normal (%) [9]: 97%
Population Pyknosed Nuclei (%) [9]: 5%
Population Tubulin-Different-Phenotype (%) [9]: 4%
Total Cell Count [9]: 269
Population Fragmented Nuclei (%) [10]: 19%
Population Healthy Nuclei (%) [10]: 71%
Population Hoechst High Intensity Objects (%) [10]: 1%
Population Membrane Permeable-Phenotype (%) [10]: 4%
Population Mitochondria Different-Phenotype (%) [10]: 3%
Population Normal (%) [10]: 98%
Population Pyknosed Nuclei (%) [10]: 9%
Population Tubulin-Different-Phenotype (%) [10]: 2%
Total Cell Count [10]: 206
Population Apoptotic (%) [11]: 91%
Population Fragmented Nuclei (%) [11]: 18%
Population Healthy Nuclei (%) [11]: 71%
Population Hoechst High Intensity Objects (%) [11]: 4%
Population Membrane Permeable-Phenotype (%) [11]: 4%
Population Mitochondria Different-Phenotype (%) [11]: 2%
Population Mitotic Cells (%) [11]: 8%
Population Normal (%) [11]: 95%
Population Pyknosed Nuclei (%) [11]: 9%
Population Tubulin-Different-Phenotype (%) [11]: 1%
Total Cell Count [11]: 397
Population Apoptotic (%) [12]: 87%
Population Fragmented Nuclei (%) [12]: 15%
Population Healthy Nuclei (%) [12]: 73%
Population Hoechst High Intensity Objects (%) [12]: 2%
Population Mitochondria Different-Phenotype (%) [12]: 3%
Population Mitotic Cells (%) [12]: 12%
Population Normal (%) [12]: 97%
Population Pyknosed Nuclei (%) [12]: 11%
Population Tubulin-Different-Phenotype (%) [12]: 2%
Total Cell Count [12]: 285
